# The whole screen tested about 220,000 compounds, of which about 630 (0.29%) were called active.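 Rule for the calls: active = activation above its plate's cutoff, the mean activation of the plate's test wells plus 3 SD (cut at about 12% in these data); inactive = the rest.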 Many of the other results were omitted from the sample, so actives are more common in it than they were.
# Biological target: Mucolipin-3 (Homo sapiens) (UniProt Q8TDD5)
# Experiment: human TRPML3 channel agonists, primary screen, cell-based, HEK293 TRPML3-YFP, Fluo-8 calcium fluorescence, 3 µM (AID 1448);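 note: 0% = DMSO only wells and 100% = carbachol wells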
# Conditions: at 3 µM, active compounds read high, 100% = the carbachol control signal
# How it was run: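 system = HEK293 cells stably carrying human TRPML3-YFP | doses = one concentration, 3 µM nominal, 0.3% DMSO | timing = dye loading 1 h 37 °C then 30 min ambient, 125 s read | detection = Fluo-8 calcium dye fluorescence, ex 470-495, em 515-575 nm | benchmarks = high control carbachol 87 µM, low control DMSO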
# Sequence of Mucolipin-3 (Homo sapiens) (Q8TDD5 whole entry, looked up): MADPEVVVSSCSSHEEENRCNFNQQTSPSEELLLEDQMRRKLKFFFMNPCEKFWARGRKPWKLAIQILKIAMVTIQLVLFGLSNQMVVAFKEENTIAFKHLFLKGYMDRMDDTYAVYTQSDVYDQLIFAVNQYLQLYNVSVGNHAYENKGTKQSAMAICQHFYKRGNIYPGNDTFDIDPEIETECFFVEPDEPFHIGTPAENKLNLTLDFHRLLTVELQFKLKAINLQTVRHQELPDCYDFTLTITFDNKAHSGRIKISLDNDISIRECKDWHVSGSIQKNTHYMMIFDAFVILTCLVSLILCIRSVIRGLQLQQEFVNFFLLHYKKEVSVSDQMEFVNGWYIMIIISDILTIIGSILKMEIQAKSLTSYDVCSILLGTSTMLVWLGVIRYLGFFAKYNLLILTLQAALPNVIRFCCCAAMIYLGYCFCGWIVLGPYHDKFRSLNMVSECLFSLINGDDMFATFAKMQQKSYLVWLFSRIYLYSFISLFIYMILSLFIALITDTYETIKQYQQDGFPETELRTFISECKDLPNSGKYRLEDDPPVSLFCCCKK
row,Compound,activation
1,COc1ccc(Br)cc1CN(C)CC(=O)Nc1cc(Cl)cc(Cl)c1,0.63% (inactive)
2,CCN(CC)C(=O)CSc1nc2ccccc2n1CC(=O)N1CCN(c2ccccc2OC)CC1,-0.02% (inactive)
3,CCOc1ccc(Br)cc1S(=O)(=O)N1CCC(C(=O)O)CC1,1.07% (inactive)
4,c1csc(-c2nnc(COc3ccc4c(c3)OCO4)o2)c1,0.41% (inactive)
5,CC(NC(=O)COC(=O)C1CCN(S(=O)(=O)c2ccccc2C(F)(F)F)CC1)c1ccccc1 (stereo not drawn),-0.74% (inactive)
6,O=C(CC(O)(C(F)(F)F)C(F)(F)F)Nc1ccc(Cl)c(Cl)c1,17.3% (active)
7,Cc1ccc(O)c(NC(=S)NC(=O)COc2ccc(Br)cc2)c1,20.5% (active)
8,CCC(C(=O)Nc1ccc2c(c1)OCCO2)c1ccccc1 (stereo not drawn),-0.06% (inactive)
9,COc1cc(NC(=O)c2cccnc2SC)cc(OC)c1,-0.28% (inactive)
10,Cc1cs/c(=N\N=C\c2ccc(O)cc2)n1Cc1ccco1,-0.12% (inactive)
11,Cc1nc2sc(C(=O)c3ccccc3)c(N)c2c2c1CCCC2,-0.35% (inactive)
12,Cn1c(SCC(=O)c2ccc(F)cc2)nnc1-c1ccccn1,-0.33% (inactive)
13,COc1cc(/C=N/Nc2nc3ccccc3s2)ccc1O,-0.85% (inactive)
14,CC(C[N+](C)(C)C)OC(N)=O (stereo not drawn),3.52% (inactive)
15,O=C(CC(=O)Nc1ccc(Cl)c(Cl)c1)N/N=C/c1ccc(O)cc1,0.24% (inactive)
16,CCOc1ccc(CN2CCN(Cc3ccc(C)o3)CC2CCO)cc1 (stereo not drawn),1.1% (inactive)
17,Cc1nn(-c2cc(Cl)ccc2N)c(=O)c2ccccc12,0.26% (inactive)
18,CCCC(=O)Nc1ccc2c(c1)nc(CCNC(=O)c1ccco1)n2C,0.81% (inactive)
19,CCN(CC)S(=O)(=O)c1ccc2c3c(cccc13)C(=O)S2,12.9% (active)
20,COc1ccc(N2C(=O)c3cccc4cccc(c34)C2=O)nn1,-0.51% (inactive)
21,CCCN(C(=O)CSc1nnnn1C)c1c(N)n(Cc2ccccc2)c(=O)[nH]c1=O,-0.23% (inactive)
22,O=C(NCCN1C(=O)S/C(=C\c2cccnc2)C1=O)c1ccc(S(=O)(=O)N2CCCC2)cc1,-0.11% (inactive)
23,O=c1[nH]c2c(c(=O)n1Cc1ccccc1)CCC2,0.43% (inactive)
24,CC1=NN(Cc2ccccc2)C(=O)/C1=C/c1ccc(N(C)C)cc1,-2.14% (inactive)

row,Compound,activation
1,CCCCCCCCCCOC(=O)C[N+](C)(C)CC1CCCCC1O (stereo not drawn),-0.99% (inactive)
2,COc1cccc(NC(=O)CN2CCN(c3nc(-c4cccc(OC)c4)cs3)CC2)c1,0.54% (inactive)
3,Cc1cc2nc3c(=O)n(Cc4ccccc4)c(=O)[nH]c3nc2cc1N,23.9% (active)
4,Cc1ccc(CN(C)CC(=O)Nc2cccc([N+](=O)[O-])c2)o1,-0.52% (inactive)
5,O=C(Nc1ccc(N2CCN(C(=O)c3ccccc3)CC2)c(Cl)c1)c1ncn[nH]1,-0.11% (inactive)
6,Cc1nnc(N/N=C/C2CC=CCC2)[nH]c1=O (stereo not drawn),1.13% (inactive)
7,Cc1cc(Cl)ccc1OCc1nc(-c2ccncc2)no1,-0.07% (inactive)
8,COc1cc(N/C=C2\CC(=O)NC(C)=C2C#N)cc(OC)c1OC,0.7% (inactive)
9,COCc1cc(=O)[nH]c(SC)n1,0.74% (inactive)
10,COc1ccccc1Cn1c(C)nnc1-c1cnn(C)c1N,-0.66% (inactive)
11,O=C(COC(=O)c1ccc(NS(=O)(=O)c2cccs2)cc1O)Nc1ccc(F)cc1,0.82% (inactive)
12,COc1ccc(-c2noc(CSc3ccc(C)cc3)n2)cc1,0.35% (inactive)
13,COCCCNC(=S)NC(=O)c1ccccc1,0.01% (inactive)
14,O=C(Cc1c(F)cccc1Cl)Nc1ncc([N+](=O)[O-])s1,10.9% (inactive)
15,Cc1cccc(C)c1N1CCN(S(=O)(=O)N2CCCCC2)CC1,57.5% (active)
16,OCC(O)CN(c1ccccc1)c1ccccc1 (stereo not drawn),0.25% (inactive)
17,CC1=CC2=NC(=O)/C(=C/c3coc4ccccc4c3=O)C(=N)N2O1,18.6% (active)
18,Cc1nn(C)cc1N1C(=O)c2cccc3c(N)ccc(c23)C1=O,16.9% (active)
19,O=[N+]([O-])/C=C1\CCCCCN1,0.64% (inactive)
20,CCN(CC)c1ccc2cc(C(=O)O)c(=O)oc2c1,0.92% (inactive)
21,COc1ccccc1N(CC(=O)N1CCCCC1)S(=O)(=O)c1ccccc1,162% (active)
22,Cc1ccc(NC(=O)CN(C)CC(=O)Nc2cccc(F)c2)cc1[N+](=O)[O-],4.13% (inactive)
23,O=[N+]([O-])c1cc(S(=O)(=O)Nc2cccc(Cl)c2)ccc1N=Nc1c(O)[nH]c2ccccc12,0.58% (inactive)
24,C/C(=N\Nc1nc(N2CCOCC2)nc(N2CCOCC2)n1)c1ccc([N+](=O)[O-])cc1,0.78% (inactive)

row,Compound,activation
1,CCN1/C(=C/C(=S)Nc2ccccc2)Sc2ccccc21,-0.23% (inactive)
2,NS(=O)(=O)c1ccc(NC(=O)COC(=O)c2c3c(nc4ccccc24)/C(=C\c2ccc4c(c2)OCO4)CCC3)cc1,24% (active)
3,Cc1cccc(-n2cnc(C(=O)NNC(=S)Nc3ccccc3)c2)n1,0.89% (inactive)
4,O=S(=O)(Nc1cc(S(=O)(=O)N2CCOCC2)ccc1N1CCCC1)c1cccs1,-0.45% (inactive)
5,CC1CCCC(C)N1C(=O)CN1CCN(c2nc(-c3ccc(F)cc3)cs2)CC1 (stereo not drawn),12.9% (active)
6,CN(c1ccccc1)c1ccc(/C=c2\s/c(=C(/C#N)C(=O)C(C)(C)C)n(Cc3ccco3)c2=O)cc1,14.8% (active)
7,COc1ccc(NS(=O)(=O)c2ccc(Oc3c(C#N)cccc3C#N)cc2)cc1,4.31% (inactive)
8,COc1ccc(OCCCn2cccc2/C=C2/C(=N)N3OC(C)=CC3=NC2=O)cc1,1.97% (inactive)
9,CC(C)n1c(CN2CCN(Cc3ccccc3)CC2)nc2ccccc21,0.13% (inactive)
10,COC(=O)c1ccccc1N=Nc1c(C)[nH][nH]c1=O,0.25% (inactive)
11,O=S(=O)(Nc1ccccc1N1CCOCC1)c1ccc(Cl)s1,98.9% (active)
12,O=C(NCCN1CCOCC1)c1ccc2c(c1)N(Cc1ccc(Cl)cc1)CCS2,0.23% (inactive)
13,CCn1c(CSc2ncccn2)nnc1SCC(=O)N1c2ccccc2CC1C (stereo not drawn),-0.71% (inactive)
14,Oc1ccc2ccc3cccc[n+]3c2c1,14.6% (active)
15,CCN(CC)S(=O)(=O)c1cc([N+](=O)[O-])ccc1N=Nc1c(O)n(C)c2ccccc12,0.98% (inactive)
16,COc1cc(OC)c(-n2cc(-c3ccc(Cl)cc3)[nH]c2=O)cc1Cl,12.1% (active)
17,O=C(O)CCC(=O)Nc1nc2ccc([N+](=O)[O-])cc2s1,0.5% (inactive)
18,Cc1ccccc1-n1nc(C)c2c1N=C1C(Cl)=CC(Cl)=CN1C2c1ccc(C(=O)O)cc1 (stereo not drawn),0.62% (inactive)
19,CN(C)c1ccnc2sc(C(=O)c3ccccc3)c(N)c12,-0.55% (inactive)
20,CC(CC(=O)C1C(C)C=CCC1(C)C)NNC(N)=O (stereo not drawn),0.6% (inactive)
21,CCN(CC)C(=O)CC1(c2ccccc2OC)CCOC(C(C)C)C1 (stereo not drawn),17.3% (active)
22,O=C1NCC(=O)N(Cc2ccccc2)/C1=C/c1ccccc1,1.86% (inactive)
23,CCOC(=O)CC1C(=O)NCCN1c1nc2c(C)cccn2c(=O)c1/C=C1\SC(=S)N(C(C)CC)C1=O (stereo not drawn),11.9% (active)
24,COc1ccc(S(=O)(=O)N2CCCC2)c(C)c1C,13.3% (active)

row,Compound,activation
1,O=C(NNC(=S)NCc1ccco1)C(c1ccccc1)c1ccccc1,0.93% (inactive)
2,CCN1CCN(CCNC(=O)c2ccc(/C=C3/Sc4ccccc4N(Cc4cccc(C)c4)C3=O)cc2)CC1,1.89% (inactive)
3,Cc1cccc(C)c1N1CCN(S(=O)(=O)N2CCOCC2)CC1,1.69% (inactive)
4,CCOC(=O)CC1C(=O)NCCN1C(=O)COc1ccc(Br)cc1C (stereo not drawn),-0.14% (inactive)
5,CC(C)CNC(=O)C(=O)Nc1ccc(N(C)C)cc1,1.3% (inactive)
6,N#C/C(=C/c1ccc(N2CCCCC2)o1)C(=O)NCCc1c[nH]c2ccccc12,15.6% (active)
7,CCN(CC)c1ccc2cc(C(N)=O)/c(=N\NC(=O)c3ccncc3)oc2c1,22.1% (active)
8,Cc1cc(C)nc(/N=C2\NC(=O)CC(C(=O)O)N2c2ccc(Cl)cc2Cl)n1 (stereo not drawn),0.53% (inactive)
9,Cn1cccc1/C=N/NC(=O)c1ccc(OC(F)(F)C(F)F)cc1,0.29% (inactive)
10,CCN1CCN(c2nc(Nc3cccc(F)c3)nc(N)c2[N+](=O)[O-])CC1,0.34% (inactive)
11,Cn1c2c(c(=O)n(C)c1=O)C(c1cccc(F)c1)C(C#N)=C(N)O2 (stereo not drawn),0.03% (inactive)
12,CC1=CC(C)(C)N(C(=O)CSc2nccn2C)c2cc(C)ccc21,-1.12% (inactive)
13,Cc1ccccc1C(=O)NNC(=O)CN1C(=O)c2ccccc2C1=O,1.17% (inactive)
14,O=C(CSc1nc2ccc(Nc3nc(N4CCOCC4)nc(N4CCOCC4)n3)cc2s1)NCc1ccco1,0.56% (inactive)
15,CC(C)N(C(=O)CSc1nc(COc2ccccc2)nc2ccccc12)C(C)C,-1.84% (inactive)
16,COc1ccc(-c2cn(-c3ccc(OC)cc3)c(=S)[nH]2)cc1,0.32% (inactive)
17,Cc1nonc1C1CCCN1Cc1nc(-c2ccc(F)cc2F)oc1C (stereo not drawn),0.58% (inactive)
18,COc1ccc(C[C@H]2CN3C(=NC[C@H]3C)N2CCNC(=O)CCC2CCCCC2)cc1,0.4% (inactive)
19,CC(C)c1c(O)nc(SCCOc2ccc(Cl)cc2)[nH]c1=O,0.56% (inactive)
20,CCS(=O)(=O)Nc1ccc(C2=NN(C(C)=O)C(c3cccs3)C2)cc1 (stereo not drawn),0.2% (inactive)
21,Cc1ccc(C(NC(=O)N2CCCC2)C(Cl)(Cl)Cl)cc1F (stereo not drawn),-0.15% (inactive)
